This is an account of results in ChEMBL document CHEMBL4184228, “Reversed isoniazids: Design, synthesis and evaluation against Mycobacterium tuberculosis” (Bioorg Med Chem, 2018).

In brackets after ≈: the same amount, converted by molar mass. Bounds are passed on as bounds.

Assay [1] relates to Mycobacterium tuberculosis. The experiment in a line: Antimycobacterial activity against Mycobacterium bovis BCG. The settings on record: variant bovis BCG. In kind it is functional.
Assay [2] deals with Mycobacterium tuberculosis. The experiment in a line: Growth inhibition of Mycobacterium bovis BCG infected in PBMC assessed as decrease in [3H]-uridine incorporation at <= IC20 after 72 hrs by microbeta scintillation counting analysis. In kind it is functional, variant bovis BCG. The method in brief:
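PBMCs at 1.5x10^4/well; non-adherent cells are washed off after 24 h. Adherent monocytes are cultured 6 days, then infected with BCG at MOI 3 for 4 h and washed three times. Drugs are added at concentrations at or below the THP-1 IC20 for 72 h.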

As for `O=C(NNCCCN1CCC(N2c3ccccc3Sc3ccc(Cl)cc32)CC1)c1ccncc1`, the minimal inhibitory concentration (MIC) in assay [1] came to 1 µM (≈ 0.494 µg/mL). In addition, the “growth inhibition (GI)” value in assay [2] is recorded as >90%.

On to `O=C(NNCCCN1c2ccccc2Sc2ccccc21)c1ccccc1`, for which, in assay [1], the MIC was 26.6 µM (≈ 9.99 µg/mL). For the same compound, the “growth inhibition (GI)” value in assay [2] came out at 40%.

As to `O=C(NNCCCN1c2ccccc2Sc2ccc(Cl)cc21)c1ccccc1`, the MIC in assay [1] stood at 12.2 µM (≈ 5 µg/mL). The “growth inhibition (GI)” value in assay [2] was found to be 40%.

For the compound `O=C(NNCCCN1c2ccccc2Sc2ccc(Cl)cc21)c1ccncc1`, in assay [1], it took 2.44 µM (≈ 1 µg/mL) to inhibit growth (MIC). The “growth inhibition (GI)” value in assay [2] was >90%.

Turning to `O=C(NNCCCN1c2ccccc2Sc2ccccc21)c1ccncc1`, the MIC in assay [1] was 13.3 µM (≈ 5.01 µg/mL). Besides, in assay [2], the “growth inhibition (GI)” value is recorded as >90%.

The compound `O=C(NNCCCN1c2ccccc2CCc2ccccc21)c1ccncc1` yielded an MIC in assay [1] of 13.4 µM (≈ 5 µg/mL). Further, the “growth inhibition (GI)” value in assay [2] is given as >90%.

For `CN(C)CCCN1c2ccccc2Sc2ccc(Cl)cc21` [CHLORPROMAZINE], the MIC in assay [1] is 4 µM (≈ 1.28 µg/mL). Further, in assay [2], the “growth inhibition (GI)” value was found to be 40%.

The compound `NNC(=O)c1ccncc1` [ISONIAZID] showed an MIC in assay [1] of 0.015 µM (≈ 0.00206 µg/mL). The “growth inhibition (GI)” value in assay [2] is on record as >90%.
